Measured values published in ChEMBL document CHEMBL4382201 (J Med Chem, 2018).
Values after ≈ are worked out from the molar mass of the structure shown. Active and inactive are the calls of the source. No cut-off for these calls is given here.

Columns and labels:
[1] = system: dsDNA; test: Induction of DNA-interstanded-cross-link formation in [32P]-labeled 49-mer duplex DNA (unknown origin) at 1 mM in absence of H2O2 after 16 hrs by PAGE relative to control; assay type: functional
Outline: (§1)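 A 32P-labelled 49-mer, annealed with 1.5 equiv complement (65 °C for 3 min in 10 mM potassium phosphate pH 7, 100 mM NaCl, then slow cooling), was used at 1.0 µM before final dilution. Duplex was mixed with compound (final 1 mM), NaCl and potassium phosphate pH 8, with or without H2O2. Incubation 16 h at room temperature, formamide quench, then 20% denaturing PAGE.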

[2] = system: MDA-MB-468; test: Growth inhibition of human MDA-MB-468 cells after 48 hrs by […]; assay type: functional, cell-based; settings: MDA-MB-468, 48 h
[3] = system: Panel NCI-60 (60 carcinoma cell lines); test: Growth inhibition of human NCI60 cells at 10 uM after 48 hrs by SRB assay relative to control; assay type: functional, cell-based
Outline: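 NCI-60 one-dose screen: cells exposed to 10 µM for 48 h at 37 °C, 5% CO2, 100% humidity. Percent growth is given relative to the no-drug control and the time-zero cell count.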

[4] = system: dsDNA; test: Induction of DNA-interstanded-cross-link formation in [32P]-labeled 49-mer duplex DNA (unknown origin) at 1 mM in presence of H2O2 after 16 hrs by PAGE relative to control; assay type: functional; outline: as §1
[5] = Solubility of the compound in PBS buffer at 10 mM at pH 7.4 by UV-based analysis; assay type: physicochemical
Outline: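 Compound (10 mM DMSO stock) was diluted into pH 7.4 buffer (ethanolamine/KH2PO4/potassium acetate/KCl) to a final 5% DMSO. After sonication and 18 h agitation the mixture was filtered and scanned by UV at 230-800 nm. Solubility was calculated from calibration plots made in 20% acetonitrile buffer, in quadruplicate, with solubility standards on each plate.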

[6] = Drug metabolism in DMSO-d6/PBS buffer assessed as 4-(bis(2-chloroethyl)amino)phenylboronic acid formation after 10 days in presence of GSH by IT-TOF mass analysis
[7] = Drug metabolism in PBS buffer assessed as 4-(bis(2-chloroethyl)amino)phenylboronic acid formation at pH 6 to 7 after 48 hrs
[8] = Drug metabolism in DMSO-d6/PBS buffer assessed as 2-((2-chloroethyl)(4-(4,4,5,5-tetramethyl-1,3,2-dioxaborolan-2-yl)phenyl)amino)ethanol formation after 10 days in presence of GSH by IT-TOF mass analysis
[9] = system: SR; test: Growth inhibition of human SR cells after 48 hrs by SRB assay; assay type: functional
Outline: (§2)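 NCI-60 five-dose screen at 100 µM, 10 µM, 1 µM, 100 nM and 10 nM. Incubation 48 h at 37 °C, 5% CO2, 100% humidity. Growth was expressed relative to the no-drug control and to the time-zero cell number, and GI50 was derived from these values.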

[10] = system: MDA-MB-468; test: Growth inhibition of human MDA-MB-468 cells after 48 hrs by SRB assay; assay type: functional; settings: MDA-MB-468, 48 h; outline: as §2

SMILES	Activity [1]	IC50 [2]	growth inhibition (GI) [3]	Activity [4]	solubility [5]	Drug metabolism [6]	Drug metabolism [7]	Drug metabolism [8]	GI50 [9]	GI50 [10]
O=C(O)CCCc1ccc(N(CCCl)CCCl)cc1 [CHLORAMBUCIL]	5.7%	34.4 µM								
N[C@H](Cc1cn(Cc2cc(B(O)O)ccc2N(CCCl)CCCl)c2ccccc12)C(=O)O	1.5 to 15%		inactive	< 65%						
CC1(C)OB(c2ccc(N(CCCl)CCCl)c([N+](=O)[O-])c2)OC1(C)C	1.5 to 15%	92.8 µM	inactive	< 9%	380 µM (≈ 148 µg/mL)					
CC1(C)OB(c2ccc(N(CCCl)CCCl)cc2)OC1(C)C	1.5 to 15%	24.6 µM		< 65%	167 µM (≈ 57.5 µg/mL)	Metabolite detected	Metabolite detected	Metabolite detected	0.63 µM	1.6 µM
